Compound activity (PubChem)
A1 inh = inhibitors of the anti-apoptotic protein A1, read as caspase activation | MEF A1-2A-BIM cells, Caspase-Glo 3/7 luminescence, 3 h; percent of clofoctol response, vehicle zero | caspase activation, % (test concentration not listed) | AID 2462 | 330,000 tested, 0.066% active;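 active means over half of replicate activation scores above 10%, or exactly half above 10 with the replicate mean above 10; inconclusive means replicate mean below 10 yet half the replicates above 10; inactive means over half of replicates below 10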
Tb MetRS inh = blocks T. brucei methionyl-tRNA synthetase activity; 360,000 tested, 0.4% active; inhibition, % at 11.9 µM; purified T. brucei MetRS, ATP depletion, Kinase-Glo luminescence;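 active means inhibition above a per-plate cutoff of the control wells' mean inhibition plus 3 SD, cut at about 5.5% in these data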;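 further: 0% = DMSO wells median and 100% = median of wells with control inhibitor compound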
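Dosing: 11.9 µM single point; system: parasite MetRS enzyme; technique: luminescence of leftover ATP; times: 15 min enzyme-compound preincubation, 2 h reaction, 10 min detection, 25 °C; replicates: each compound tested once; read-out basis: percent inhibition relative to median high and low control wells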
MC4R ag barr = agonists of human melanocortin 4 receptor (MC4R) beta-arrestin | P32245 | U2OS MC4R beta-arrestin complementation, luminescence; percent of melanotan II response, DMSO zero | activation, % at 8.9 µM | 360,000 tested, 0.98% active | AID 540308;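 active means activation above a per-plate cutoff, the mean activation of sample wells on that plate plus 3 SD, cut at about 8% in these data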
Target sequence (P32245 whole entry, looked up): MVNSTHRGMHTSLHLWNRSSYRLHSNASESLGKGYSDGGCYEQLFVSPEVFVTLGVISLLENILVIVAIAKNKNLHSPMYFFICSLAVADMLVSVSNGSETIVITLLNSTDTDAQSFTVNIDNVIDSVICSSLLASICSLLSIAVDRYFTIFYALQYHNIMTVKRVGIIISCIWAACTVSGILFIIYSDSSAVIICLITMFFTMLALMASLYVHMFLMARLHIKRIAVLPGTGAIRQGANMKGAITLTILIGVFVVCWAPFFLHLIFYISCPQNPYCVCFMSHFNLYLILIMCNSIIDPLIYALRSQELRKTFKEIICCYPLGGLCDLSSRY
NALP3 yeast inh = inhibitors of NALP3 inflammasome in yeast | Yeast reconstituted NLRP3/ASC/caspase-1, beta-gal luminescence, 24 h | inhibition, % at 10 µM | 330,000 tested, 0.39% active | AID 2825;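 active means inhibition of 50% or more; inactive means inhibition below 50%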;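 further: plate controls were induced DMSO wells for no effect and uninduced yeast grown without galactose for full effect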
MC4R antag cAMP = antagonists of human melanocortin 4 receptor (MC4R). 360,000 tested, 0.48% active. P32245. inhibition, % at 6.5 µM. AID 540295. MC4R-expressing cells, MTII-stimulated cAMP, LANCE TR-FRET;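 active means inhibition above its plate's cutoff, the mean of tested wells on that plate plus 3 SD, cut at about 29% in these data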;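 further: 0% = Melanotan II alone and 100% = Melanotan II plus saturating MCL0020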
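System: U2OS cells stably expressing human melanocortin 4 receptor (MC4R). Reagent: Melanotan II challenge after compound preincubation. Doses: 6.5 µM. Times: 30-min compound, 1-h challenge, 1-h detection, room temperature. Measured by: TR-FRET with Eu-cAMP and labeled anti-cAMP, 671 nm. Replicates: singlicate.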
NALP1 yeast inh = inhibitors of NALP1 inflammasome in yeast; 280,000 tested, 0.61% active; S. cerevisiae NALP1/ASC/caspase-1 growth, X-gal OD620, 72 h; AID 2071; inhibition, % at 10 µM; in the data active means inhibition mostly above about 24%, no sharp cut-off; inactive means mostly below about 32%
Tb MetRS conf = confirmation of Trypanosoma brucei MetRS inhibitors | 1,400 tested, 93% active | shares compounds with Tb MetRS inh | inhibition, % at 11.9 µM | T. brucei MetRS enzyme, luminescence (ATP depletion); in the data active means inhibition above about 7%
Jurkat tox = kills Jurkat cells in T. brucei MetRS counterscreen; shares compounds with Tb MetRS inh; Jurkat cells viability, ATP luminescence; inhibition, % at 8.3 µM; 1,400 tested, 12% active; AID 624413; in the data active means inhibition above about 15%;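 further: 0% = vehicle and 100% = reference inhibitor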
Tb MetRS inh FP = orthogonal test for Trypanosoma brucei MetRS inhibitors. purified T. brucei MetRS, fluorescence polarization. 1,400 tested, 44% active. inhibition, % at 11.9 µM. shares compounds with Tb MetRS inh; in the data active means inhibition above about 17%;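 further: 0% = vehicle wells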
* marks the source's active call; other numbers are inactive results; ? = inconclusive; · = not tested or not shown. Hits are enriched below; roughly 2.5% of the tested compounds scored in any of these assays.

SMILES | A1 inh | Tb MetRS inh | MC4R ag barr | NALP3 yeast inh | MC4R antag cAMP | NALP1 yeast inh | Tb MetRS conf | Jurkat tox | Tb MetRS inh FP
CC(=O)Oc1ccc(/C=C(\NC(=O)c2cccc(Br)c2)C(=O)Nc2ccc(C(=O)O)cc2)cc1 | -0.2 | 6.2* | 0.2 | 4.8 | 19.4 | · | 12.0* | -2.0 | 10.2
O=C(c1cnccn1)N1CCc2c([nH]c3ccccc23)C1c1cccc(Cl)c1 (stereo not drawn) | -1.2 | 7.0* | -1.0 | -2.9 | 6.0 | -11.0 | 10.4* | 7.5 | 1.9
Cc1ccc2nc(SCC(=O)NCc3ccc(S(N)(=O)=O)cc3)[nH]c2c1 | -0.3 | 0.0 | -1.3 | 3.3 | 3.4 | -47.2 | · | · | ·
O=C(CCCOc1ccc(Cl)cc1Cl)N/N=C/c1ccccc1O | 0.3 | 37.4* | 2.7 | 12.1 | -2.5 | 20.4 | 80.4* | 82.2* | 76.0*
CCn1c(C)cc(C=C2C(=O)c3ccccc3C2=O)c1C | · | 0.1 | -0.1 | · | 12.3 | -4.1 | · | · | ·
Cc1cc(C(=O)Nc2ccc(N3CCCC3)c(Cl)c2)ccc1[N+](=O)[O-] | -3.0 | -0.3 | -1.1 | 21.1 | 5.0 | 16.5 | · | · | ·
CCN1C(=O)C(CC(=O)Nc2ccc(F)cc2)N(CCc2ccc(OC)cc2)C1=S (stereo not drawn) | 0.5 | 30.1* | 3.1 | 13.2 | -2.2 | -9.6 | 47.3* | -6.7 | 35.7*
CNC(=O)CSc1nc2ccccc2c(=O)n1CCc1ccccc1 | -0.1 | -1.1 | -0.7 | 20.5 | -0.2 | 3.1 | · | · | ·
CC(C)C[C@@H](CNCC(=O)[C@H](C)NC(=O)c1[nH]cnc1C(=O)N[C@@H](C)CN)NC(=O)c1nc[nH]c1C(=O)N[C@@H](CC(=O)O)C(=O)O | · | 0.9 | 1.2 | · | 11.6 | · | · | · | ·
O=C(COc1ccc(Cl)cc1Cl)NNC(=S)NCc1ccco1 | -0.4 | 6.4* | 2.3 | 10.0 | 7.4 | -11.0 | 4.0 | 12.1 | 14.8
Cc1cc(NC(=O)CCNS(=O)(=O)c2cc(Br)cnc2N)ccc1Br | 0.4 | 30.9* | 1.2 | -6.4 | 21.1 | -12.0 | 47.4* | 5.8 | 29.3*
N#Cc1c(NCCCO)nc(NCc2ccccc2)c2c1CCN(Cc1ccccc1)C2 | 1.6 | 42.0* | -0.7 | 12.8 | 8.0 | -0.8 | 35.6* | 0.3 | 19.1*
Clc1ccc2c(NCc3ccccc3)ccnc2c1 | -0.2 | 7.9* | 1.1 | 27.1 | -4.6 | 32.0 | 19.6* | 18.7* | 5.0
O=C(Cc1ccccc1)NCCc1ccc(Cl)cc1Cl | -0.1 | 0.2 | -2.3 | 28.5 | 9.9 | 38.2 | · | · | ·
CN(C)CCCCOc1ccc(Br)cc1Cl | -0.2 | 8.0* | -0.2 | -3.9 | -0.5 | 18.7 | 20.6* | 6.5 | 11.3
COCCCn1c(SC(C)C(=O)Nc2c(C)n(C)n(-c3ccccc3)c2=O)n[nH]c1=O (stereo not drawn) | · | -0.2 | -3.6 | -0.6 | 4.3 | · | · | · | ·
Cc1nnc(NC(=O)CSc2nnc3c(n2)[nH]c2ccc(Br)cc23)s1 | 0.2 | 11.7* | 0.1 | 5.9 | -3.8 | 8.2 | 63.3* | 11.4 | 54.2*
Cc1nn(C(=O)c2cc3sccc3[nH]2)c(C)c1C | -3.6 | 9.2* | -0.1 | 24.6 | 0.0 | 33.2 | 16.7* | -7.1 | 6.4
O=C(NCCNc1ccnc2cc(Cl)ccc12)c1ccccc1F | 1.2 | 8.7* | 0.0 | 9.5 | 7.7 | -12.1 | 12.9* | 46.9* | 9.8
COc1ccc(-c2nn(-c3ccccc3)cc2/C=C/C(=O)OCC(=O)Nc2cccc(C#N)c2)cc1 | -0.4 | -0.6 | 0.5 | 14.7 | 4.4 | 39.6 | · | · | ·
CC(=O)Nc1ccccc1NC(=O)c1ccccc1-c1ccccc1 | 0.2 | 46.1* | -0.7 | 5.0 | -4.9 | 9.6 | 3.1 | -1.1 | -3.7
COc1ccc(N2C(=O)NC(NS(=O)(=O)c3ccc(NC(C)=O)cc3)(C(F)(F)F)C2=O)cc1 (stereo not drawn) | 1.0 | -0.6 | -3.8 | 8.5 | 6.9 | 18.7 | · | · | ·
CCc1cccc(NC(=O)CCCSc2nc3ccccc3[nH]2)c1 | 0.6 | 26.3* | -0.8 | 2.0 | 0.4 | 20.3 | 44.2* | 5.9 | 16.7*
Nc1ncc(Br)cc1S(=O)(=O)NCCC(=O)Nc1cccc(Cl)c1 | -0.9 | 10.5* | -1.4 | -4.5 | -4.3 | -2.9 | 17.2* | 0.2 | 8.6
Cc1ccc(Cc2cnc(NC(=O)c3ccco3)s2)cc1 | -3.8 | 0.0 | 2.4 | 22.2 | 3.0 | 14.2 | · | · | ·
SMILES | A1 inh | Tb MetRS inh | MC4R ag barr | NALP3 yeast inh | MC4R antag cAMP | NALP1 yeast inh | Tb MetRS conf | Jurkat tox | Tb MetRS inh FP
COc1ccc(C(=O)N/C(=C\c2cccs2)c2nc3ccccc3[nH]2)cc1OC | 0.9 | 8.2* | -0.4 | -5.3 | 2.0 | 15.9 | 15.9* | 0.4 | 2.2
CCNC(=S)N(Cc1cc2cc(C)ccc2[nH]c1=O)C1CCCC1 | 0.0 | 11.3* | 0.9 | -5.9 | 15.5 | -11.8 | 21.7* | -5.4 | 10.7
O=C(Cn1ccccc1=S)c1ccc(Cl)c(Cl)c1 | 1.0 | -0.1 | 0.6 | 9.7 | 2.8 | · | · | · | ·
CC(=O)Oc1ccc2c(=O)c(Oc3ccccc3[N+](=O)[O-])coc2c1 | 0.2 | 0.1 | -1.7 | 16.8 | -1.1 | 5.9 | · | · | ·
COc1ccc(N2CCN(C(=O)c3ccccc3)CC2)c([N+](=O)[O-])c1 | 1.3 | 8.2* | 3.5 | 6.2 | 10.3 | -4.0 | 9.3* | 5.6 | 10.0
OCC[C@H]1C[C@H](O)[C@@H](O)[C@@]2(Cc3ccccc3O2)O1 | -0.7 | -0.1 | -0.8 | 21.2 | -0.8 | · | · | · | ·
O=C(c1ccco1)N1CCN(C(=O)c2ccc(COc3ccc(Cl)cc3Cl)o2)CC1 | 0.4 | 5.9* | 1.4 | 21.3 | -4.4 | · | 16.1* | 2.3 | 12.8
O=[N+]([O-])c1ccc2nc(SCc3cn4ccccc4n3)[nH]c2c1 | 0.0 | 17.4* | -2.0 | 12.1 | 9.7 | 31.1 | 35.2* | -2.8 | 21.4*
CCc1nc2c(OCc3ccc(OC(F)F)cc3)cccn2c1N(C)C(=O)c1cccs1 | · | -0.3 | -0.7 | · | -1.4 | · | · | · | ·
COc1cc(NS(=O)(=O)c2c(C)oc3c(F)c(F)c(F)c(F)c23)cc(OC)c1OC | 1.0 | -0.1 | -3.7 | 2.5 | 16.7 | 0.9 | · | · | ·
Cc1cccc(NC(=O)Cn2c(/C=C/c3ccccc3)nc3ccccc32)c1 | -0.4 | 10.4* | 1.5 | 11.1 | 9.5 | 36.9 | 18.9* | -0.3 | 9.6
CCc1cc(=O)oc2cc(C)cc(OCC(=O)NC(Cc3c[nH]c4ccc(O)cc34)C(=O)O)c12 (stereo not drawn) | -0.1 | 6.6* | -0.3 | -6.9 | 0.6 | 10.8 | 9.7* | 7.5 | 4.0
C#CCOCCOCCOCCNc1nc(N2CCN(C(=O)CCCCCCCCCCNC(=O)[C@H](CO)n3cc(CCCCCN)nn3)CC2)nc(N2CCN(C(=O)CCCCCCCCCCNC(=O)[C@H](CCCN=C(N)N)n3cc(C[C@@H](C)CC)nn3)CC2)n1 | -0.9 | · | · | 15.5 | · | · | · | · | ·
O=C(C[C@H]1C(=O)N(CCc2ccccc2)C[C@@H]1Cc1ccccc1)Nc1ccc(Br)cc1 | · | 3.7 | 2.9 | · | 6.9 | · | · | · | ·
